Experimental data published in ChEMBL document CHEMBL1123335, “Synthesis and class III antiarrhythmic activity of (phenylbut-2-enyl)ammonium salts. Effect of conformation on activity” (J Med Chem, 1986).
Where “and” joins values, the source holds several entries; their conditions need not be identical. Identical values can stand only once.

Columns and labels:
[1] = species: Canis familiaris; assay: Compound was evaluated for intracellular electrophysiology in canine Purkinje fiber measured as maximum prolongation of APD95 observed at 10 uM; format: functional, Canis lupus familiaris
Outline: (§1)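 Canine Purkinje fibers superfused at 37 ± 0.5 °C, pH 7.35–7.40 (95:5 O2/CO2), paced at 1.0 Hz (2-ms pulses, 2× diastolic threshold). Fibers stabilized up to 1 h. Intracellular microelectrode (3 M KCl) recording of APD95, 30 min exposure per concentration across 10^-8–10^-4 M. Value is concentration giving 20% APD95 prolongation, or maximum prolongation with its concentration.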

[2] = species: Canis familiaris; assay: Concentration at which maximum observed effect on the action potential (Vmax) at a dose range of 0.1-100 uM occurred; 2/2; format: functional, Canis lupus familiaris
[3] = species: Canis familiaris; assay: Compound was evaluated for intracellular electrophysiology in canine potential (Vmax) at 100 uM; format: functional; conditions: Canis lupus familiaris
Outline: (§2)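 Canine Purkinje fibers at 37 ± 0.5 °C, gassed 95:5 O2/CO2 (pH 7.35–7.40), stimulated at 1.0 Hz. Maximum upstroke velocity (Vmax) recorded by glass microelectrode after up to 1 h stabilization. Compounds tested at 10^-8–10^-4 M with 30 min exposure per concentration. Reported as maximum observed effect on Vmax and the concentration at which it occurred.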

[4] = species: Canis familiaris; assay: Compound was evaluated for intracellular electrophysiology in canine Purkinje fiber measured as maximum prolongation of APD95 observed at 1 uM; format: functional, Canis lupus familiaris; outline: as §1
[5] = species: Canis familiaris; assay: Compound was evaluated for intracellular electrophysiology in canine Purkinje fiber measured as concentration that caused 20% prolongation of action potential duration (APD95) at a dose range of 0.01-100 uM; format: functional, Canis lupus familiaris; outline: as §1
[6] = species: Canis familiaris; assay: Compound was evaluated for intracellular electrophysiology in canine Purkinje fiber measured as concentration that caused 20% prolongation of action potential duration (APD95) at a dose range of 0.1-100 uM; format: functional, Canis lupus familiaris; outline: as §1
[7] = species: Canis familiaris; assay: Compound was evaluated for intracellular electrophysiology in canine Purkinje fiber measured as concentration that caused 20% prolongation of action potential duration (APD95) at a dose range of 0.1-10 uM; format: functional, Canis lupus familiaris; outline: as §1
[8] = system: Canis familiaris; assay: Compound was evaluated for intraduodenal bioavailability in anesthetized dogs measured as mean blood pressure at a dose of 10/30 range; 19/3; format: ADME, organism-based, Canis lupus familiaris, Artery; conditions: dog, in vivo
Outline: (§3)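 Pentobarbital-anesthetized (30 mg/kg i.v.) dogs, 8–20 kg, either sex. Compound given intraduodenally as a 0.5% tragacanth suspension, usually as two doses, the second cumulative. HR, BP, FRP and conduction were measured at 15, 30 and 45 min postdose. Mean BP reported as % change from control, low dose/high dose, for each animal.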

[9] = system: Canis familiaris; assay: In vivo antiarrhythmic efficacy in anesthetized dogs
[10] = system: Canis familiaris; assay: Compound was evaluated for intraduodenal bioavailability in anesthetized dogs measured as mean blood pressure at a dose of 3 range; format: ADME, organism-based, Canis lupus familiaris, Artery; conditions: dog, in vivo, other; outline: as §3
[11] = species: Canis familiaris; assay: Intracellular electrophysiology in canine Purkinje fiber measured as maximum prolongation of APD95 observed at a dose of 10 uM; format: functional, Canis lupus familiaris; outline: as §1
[12] = species: Canis familiaris; assay: Intracellular electrophysiology in canine Purkinje fiber measured as concentration that caused 20% prolongation of action potential duration (APD95); format: functional, Canis lupus familiaris; outline: as §1
[13] = system: Canis familiaris; assay: Compound was evaluated for intraduodenal bioavailability in anesthetized dogs measured as mean blood pressure at a dose of 10/30 range; 2/16; format: ADME, organism-based, Canis lupus familiaris, Artery; conditions: dog, in vivo; outline: as §3
[14] = species: Canis familiaris; assay: Compound was evaluated for intracellular electrophysiology in canine potential (Vmax) at a dose range of 100 uM; format: functional; conditions: Canis lupus familiaris; outline: as §2
[15] = species: Canis familiaris; assay: Compound was evaluated for intracellular electrophysiology in canine Purkinje fiber measured as maximum prolongation of APD95 observed at a dose range of 100 uM; format: functional, Canis lupus familiaris; outline: as §1
[16] = species: Canis familiaris; assay: Compound was evaluated for intracellular electrophysiology in canine potential (Vmax) at 10 uM; format: functional; conditions: Canis lupus familiaris; outline: as §2
[17] = system: Canis familiaris; assay: Compound was evaluated for intraduodenal bioavailability in anesthetized dogs measured as mean blood pressure at a dose of 10/30 range; 10/31; format: ADME, organism-based, Canis lupus familiaris, Artery; conditions: dog, in vivo; outline: as §3
[18] = system: Canis familiaris; assay: In vivo antiarrhythmic efficacy in anesthetized dogs; 2/2
[19] = system: Canis familiaris; assay: Compound was evaluated for intraduodenal bioavailability in anesthetized dogs measured as mean blood pressure at a dose of 10/30 range; 8/49; format: ADME, organism-based, Canis lupus familiaris, Artery; conditions: dog, in vivo; outline: as §3
[20] = species: Canis familiaris; assay: Intracellular electrophysiology in canine potential (Vmax) at a dose range.; format: functional; conditions: Canis lupus familiaris; outline: as §2
[21] = species: Canis familiaris; assay: Compound was evaluated for intracellular electrophysiology in canine Purkinje fiber measured as maximum prolongation of APD95 observed at a dose of 1 uM; format: functional, Canis lupus familiaris; outline: as §1
[22] = system: Canis familiaris; assay: Compound was evaluated for intraduodenal bioavailability in anesthetized dogs measured as mean blood pressure at a dose of 10/30 range; 8/8; format: ADME, organism-based, Canis lupus familiaris, Artery; conditions: dog, in vivo; outline: as §3
[23] = species: Canis familiaris; assay: Compound was evaluated for intracellular electrophysiology in canine Purkinje fiber measured as concentration that caused 20% prolongation of action potential duration (APD95) at a dose range of 0.01-1 uM; format: functional, Canis lupus familiaris; outline: as §1
[24] = species: Canis familiaris; assay: Compound was evaluated for intracellular electrophysiology in canine Purkinje fiber measured as concentration that caused 20% prolongation of action potential duration (APD95) at a dose range of 0.01-10 uM; NR=Not reached; format: functional; conditions: Canis lupus familiaris; outline: as §1
[25] = system: Canis familiaris; assay: Compound was evaluated for intraduodenal bioavailability in anesthetized dogs measured as mean blood pressure at a dose of 10/30 range; 6/2; format: ADME, organism-based, Canis lupus familiaris, Artery; conditions: dog, in vivo; outline: as §3
[26] = species: Canis familiaris; assay: Compound was evaluated for intracellular electrophysiology in canine potential (Vmax) at a dose of 100 uM; format: functional; conditions: Canis lupus familiaris; outline: as §2
[27] = system: Canis familiaris; assay: In vivo antiarrhythmic efficacy in anesthetized dogs; 2/3
[28] = species: Canis familiaris; assay: Compound was evaluated for intracellular electrophysiology in canine potential (Vmax) at a dose range of 0.01-10 uM; format: functional; conditions: Canis lupus familiaris; at 0.01 to 10 µM
Outline: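 Isolated cardiac fibres superfused with bicarbonate/glucose salt solution gassed 95:5 O2/CO2 (pH 7.35–7.40), 37 ± 0.5 °C. Bipolar stimulation at 1.0 Hz with 2-ms square pulses at twice diastolic threshold. Intracellular recording with 3 M KCl glass microelectrodes after up to 1 h stabilization. Each concentration (10^-8–10^-4 M) applied for 30 min. Value is the maximum Vmax effect and the concentration at which it occurred, per study.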

[29] = species: Canis familiaris; assay: Compound was evaluated for intracellular electrophysiology in canine potential (Vmax) at a dose of 10 uM; format: functional, Canis lupus familiaris; outline: as §2
[30] = system: Canis familiaris; assay: In vivo antiarrhythmic efficacy in anesthetized dogs; Inactive at 3 mg/kg
[31] = species: Canis familiaris; assay: Compound was evaluated for intracellular electrophysiology in canine potential (Vmax) at a dose of 1 uM; format: functional, Canis lupus familiaris; conditions: at 1 µM
[32] = system: Canis familiaris; assay: Compound was evaluated for intraduodenal bioavailability in anesthetized dogs measured as mean blood pressure at a dose of 10/60 range; 13/23; format: ADME, organism-based, Canis lupus familiaris, Artery; conditions: dog, in vivo; outline: as §3
[33] = species: Canis familiaris; assay: Compound was evaluated for intracellular electrophysiology in canine uM; format: functional; conditions: Canis lupus familiaris; outline: as §2

In the case of `CCN(CC)C/C(C)=C(/C)Cc1ccc([N+](=O)[O-])cc1.Cl`, the APD95 [1] is reported as 66% and 55%, the Efficacy [2] is reported as 2 and the Vmax [3] is reported as -28% and -52%. The “Max APD95” value [4] was 27%, the C20 [5] was 0.05 µM and the C20 [6] was less than 0.1 µM. For the same compound, the C20 [7] was 0.4 µM, the Bioavailabiility [8] was 19% and the Effective dose [9] was 0.1 mg/kg and 0.3 mg/kg. It also gave a Bioavailabiility [10] of 9%.
With `CCCCCCC[N+](CC)(CC)C/C=C\Cc1ccc(Cl)cc1.Cc1ccc(S(=O)(=O)[O-])cc1` the APD95 [11] was 42% and 47% and 23%.
In the case of `CCCCCCC[N+](CC)(CC)C/C=C/Cc1ccc(Cl)cc1.Cc1ccc(S(=O)(=O)[O-])cc1`, the C20 [12] is reported as <1 µM and 1.9 µM and 1.4 µM.
`CCN(CC)C/C(C)=C(/C)Cc1ccc([N-]S(C)(=O)=O)cc1.[Na+]` showed a C20 [12] of 2.2 µM, a Bioavailabiility [13] of 2% and a Vmax [14] of -13%. It also gave an APD95 [15] of 78%.
In the case of `CCN(CC)C/C=C\Cc1ccc([N+](=O)[O-])cc1.Cl`, the C20 [12] is reported as 0.9 µM, the APD95 [1] is reported as 25% and the Vmax [16] is reported as -13%. For the same compound, the Bioavailabiility [17] was 10%.
In the case of `CCCCCCC[N+](CC)(CC)C/C=C\Cc1ccc(Cl)cc1.O=P([O-])(O)O`, the Efficacy [18] is reported as 2, the APD95 [11] is reported as 28% and 29% and 23% and the Effective dose [9] is reported as 0.3 mg/kg.
With `C[N+](C)(C)C/C=C\Cc1ccc(Cl)cc1.[Cl-]` the C20 [12] was 0.3 µM, the Bioavailabiility [19] was 8% and the Vmax [20] was “Minimal”. It also gave an APD95 [11] of 43%.
For `CCCCCCC[N+](CC)(CC)C/C=C\Cc1ccccc1Cl.[Cl-]`, the Efficacy [18] was 2, the APD95 [21] was 72% and the Vmax [20] was “Minimal”. It also gave an APD95 [11] of 16%, a Bioavailabiility [22] of 8% and a C20 [23] of less than 0.1 µM. For the same compound, the C20 [24] was “Not reached” and the Bioavailabiility [25] was 6%.
For `CCN(CC)CC#CCc1ccc(Cl)cc1.Cl`, the APD95 [11] was -6%, the C20 [24] was “Not reached” and the Vmax [26] was -34%.
`CCCCCCC[N+](CC)(CC)C/C=C\Cc1ccc(Br)cc1.O=P([O-])(O)O` was tested, and the Efficacy [18] was 2, the C20 [12] was 5.7 µM and the Vmax [20] was “Minimal”. For the same compound, the Effective dose [9] was 1 mg/kg and 3 mg/kg.
In the case of `CCCCCCC[N+](CC)(CC)CCCCc1ccc(Cl)cc1.O=P([O-])(O)O` [CLOFILIUM PHOSPHATE], the C20 [12] is reported as 2 µM, the Efficacy [27] is reported as 2 and the Vmax [28] is reported as -21%. The APD95 [29] was 78% and 27%, the Effective dose [30] was 0.5 mg/kg and the APD95 [11] was 29% and 46%. The APD95 [31] was 25% and 29% and the Effective dose [9] was 0.1 mg/kg.
In the case of `CCCCCCC[N+](CC)(CC)C/C=C\Cc1cccc(Cl)c1Cl.Cc1ccc(S(=O)(=O)[O-])cc1`, the C20 [12] is reported as 2 µM, the Vmax [20] is reported as “Minimal” and the APD95 [11] is reported as 35%. For the same compound, the Bioavailabiility [32] was 13%.
`CC[N+](CC)(CC)CC#CCc1ccc(Cl)cc1.[I-]` was tested, and the C20 [12] was 0.3 µM, the Vmax [33] was -6% and the APD95 [11] was 53%.
